Source: ChEMBL document CHEMBL1138497, “Design and synthesis of small molecule glycerol 3-phosphate acyltransferase inhibitors” (J Med Chem, 2009)

Experiment: Inhibition of mitochondrial glycerol 3-phosphate acyltransferase by liquid scintillation counting
Summary of the method: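 Mitochondrial GPAT preparation added to start reaction in mixture of 14C-labelled glycerol 3-phosphate and palmitoyl-CoA with a range of inhibitor concentrations; acylation quantified by scintillation counting. Triplicate points; IC50 taken as inhibitor level giving 50% of activity seen with DMSO vehicle alone.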
CCCCCS(=O)(=O)Nc1ccccc1CP(=O)(O)O gave an IC50 of 129 µM.
Molecule CCCCCS(=O)(=O)Nc1cccc(CP(=O)(O)O)c1 has an IC50 of 141 µM.
With CCCCCCCCCS(=O)(=O)Nc1ccc(CP(=O)(O)O)cc1 the IC50 was 81.3 µM.
In the case of CCCCCCCCS(=O)(=O)Nc1ccc(F)cc1C(=O)O, the IC50 is reported as 89 µM.
For CCCCCCCCCS(=O)(=O)Nc1cccc(CP(=O)(O)O)c1, the IC50 was 62.8 µM.
In the case of O=C(O)c1cccc(NS(=O)(=O)c2ccccc2)c1, the IC50 is reported as 138 µM.
With CCCCCCCCS(=O)(=O)Nc1cccc(P(=O)(O)O)c1 the IC50 was 72.4 µM.
Work on CCCCCCCCS(=O)(=O)Nc1ccc(P(=O)(O)O)cc1 yielded an IC50 of 95.3 µM.
With CCCCCCCCCCCCCCCCS(=O)(=O)Nc1ccccc1C(=O)O the IC50 was 18.3 µM.
In the case of CCCCCS(=O)(=O)Nc1ccc(CP(=O)(O)O)cc1, the IC50 is reported as 148 µM.
CCCCCCCCCS(=O)(=O)NCc1ccccc1C(=O)O showed an IC50 of 66.5 µM.
In the case of CCCCCCCCCS(=O)(=O)Nc1ccccc1C(=O)O, the IC50 is reported as 24.7 µM.
With CCCCCCCCS(=O)(=O)Nc1ccc(O)cc1C(=O)O the IC50 was 116 µM.
CCCCCS(=O)(=O)NCc1ccc(C(=O)O)cc1 gave an IC50 of 252 µM.
CCCCCCCCCS(=O)(=O)Nc1ccc(C(=O)O)cc1 gave an IC50 of 88.9 µM.
Molecule CCCCCCCCCS(=O)(=O)Nc1ccc(Cl)cc1C(=O)O has an IC50 of 31.8 µM.
O=C(O)c1cccc(NS(=O)(=O)Cc2ccccc2)c1 gave an IC50 of 178 µM.
In the case of O=C(O)c1ccccc1NS(=O)(=O)c1ccc(Cl)cc1, the IC50 is reported as 107 µM.
For CCCCCCCCCS(=O)(=O)NCc1ccc(C(=O)O)cc1, the IC50 was 129 µM.
CCCCCCCCCS(=O)(=O)Nc1ccccc1CP(=O)(O)O showed an IC50 of 81.1 µM.
Molecule CCCCCS(=O)(=O)NCc1ccccc1C(=O)O has an IC50 of 217 µM.
For CCCCCS(=O)(=O)NCc1cccc(C(=O)O)c1, the IC50 was 310 µM.
O=C(O)c1cccc(NS(=O)(=O)CCc2ccccc2)c1 gave an IC50 of 164 µM.
In the case of O=C(O)c1ccc(NS(=O)(=O)Cc2ccccc2)cc1, the IC50 is reported as 221 µM.
Molecule CCCCCCCCCS(=O)(=O)NCc1cccc(C(=O)O)c1 has an IC50 of 83.5 µM.
O=C(O)c1ccc(NS(=O)(=O)CCc2ccccc2)cc1 showed an IC50 of 206 µM.
With O=C(O)c1ccccc1NS(=O)(=O)c1ccccc1 the IC50 was 146 µM.
With CCCCCCCCS(=O)(=O)Nc1ccccc1P(=O)(O)O the IC50 was 73.6 µM.
For O=C(O)c1ccc(NS(=O)(=O)c2ccccc2)cc1, the IC50 was 151 µM.
For CCCCCCCCCS(=O)(=O)Nc1cccc(C(=O)O)c1, the IC50 was 73.9 µM.
For CCCCCCCCCCCCCCS(=O)(=O)Nc1ccccc1C(=O)O, the IC50 was 17.4 µM.
Work on CS(=O)(=O)Nc1ccccc1C(=O)O yielded an IC50 of 132 µM.
With O=C(O)c1ccccc1NS(=O)(=O)CCc1ccccc1 the IC50 was 152 µM.
With O=C(O)c1ccccc1NS(=O)(=O)Cc1ccccc1 the IC50 was 140 µM.
Molecule O=C(O)c1ccc(NS(=O)(=O)c2ccc(Cl)cc2)cc1 has an IC50 of 108 µM.
With O=C(O)c1cccc(NS(=O)(=O)c2ccc(Cl)cc2)c1 the IC50 was 75.7 µM.
